Source: ChEMBL document CHEMBL4177582, “Modifications of flexible nonyl chain and nucleobase head group of (+)-erythro-9-(2's-hydroxy-3's-nonyl)adenine [(+)-EHNA] as adenosine deaminase inhibitors” (Bioorg Med Chem, 2017)

Experiments:
[1] = Drug metabolism in mouse liver microsomes assessed as metabolic turnover rate per 0.125 mg/ml protein pre-incubated at 37 degC for 5 mins before NADPH addition and measured after 30 mins by LC/MS/MS method; assay type: ADME, microsome; conditions: 0.5 h
[2] = Drug metabolism in mouse liver microsomes assessed as drug recovery pre-incubated at 37 degC for 5 mins measured after 30 mins in absence of NADPH by LC/MS/MS method; assay type: ADME, microsome; conditions: read-out: Drug recovery
[3] = Drug metabolism in rat liver microsomes assessed as drug recovery pre-incubated at 37 degC for 5 mins before NADPH addition and measured after 30 mins by LC/MS/MS method; assay type: ADME, microsome; conditions: read-out: Drug recovery
[4] = Clearance in Wistar rat at 1 mg/kg, iv after 0.25 to 24 hrs by LC/MS/MS method; assay type: ADME, organism-based; conditions: in vivo
In short: (§1)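 Male Wistar rats were given a single intravenous dose. The vehicle was NMP 10%, PEG-300 15%, and 0.1M ammonium acetate buffer q.s. (pH 3). Plasma concentration–time profiles were used to derive AUC0-t, Vss, clearance (mL/min/kg) and t1/2.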

[5] = Volume of distribution at steady state in Wistar rat at 1 mg/kg, iv after 0.25 to 24 hrs by LC/MS/MS method; assay type: ADME, organism-based; conditions: in vivo, read-out: Vdss; in short: as §1
[6] = Half life in rat liver microsomes pre-incubated at 37 degC for 5 mins before NADPH addition and measured after 30 mins by LC/MS/MS method; assay type: ADME, microsome
[7] = Drug metabolism in human liver microsomes assessed as metabolic turnover rate per 0.125 mg/ml protein pre-incubated at 37 degC for 5 mins before NADPH addition and measured after 30 mins by LC/MS/MS method; assay type: ADME, microsome; conditions: 0.5 h
[8] = AUC (0 to t) in Wistar rat at 1 mg/kg, iv after 0.25 to 24 hrs by LC/MS/MS method; assay type: ADME, organism-based; set-up: dose 1 mg/kg, time 0.25-24 hr, route intravenous; conditions: in vivo; in short: as §1
[9] = Half life in mouse liver microsomes pre-incubated at 37 degC for 5 mins before NADPH addition and measured after 30 mins by LC/MS/MS method; assay type: ADME, microsome
[10] = Drug metabolism in human liver microsomes assessed as drug recovery pre-incubated at 37 degC for 5 mins before NADPH addition and measured after 30 mins by LC/MS/MS method; assay type: ADME, microsome; conditions: read-out: Drug recovery
[11] = Drug metabolism in rat liver microsomes assessed as drug recovery pre-incubated at 37 degC for 5 mins measured after 30 mins in absence of NADPH by LC/MS/MS method; assay type: ADME, microsome; conditions: read-out: Drug recovery
[12] = biological target: T1, Adenosine deaminase (Bos taurus, UniProt P56658); assay: Inhibition of bovine adenosine deaminase pre-incubated for 5 mins before adenosine addition; conditions: read-out: Ki
T1 sequence (P56658 whole entry): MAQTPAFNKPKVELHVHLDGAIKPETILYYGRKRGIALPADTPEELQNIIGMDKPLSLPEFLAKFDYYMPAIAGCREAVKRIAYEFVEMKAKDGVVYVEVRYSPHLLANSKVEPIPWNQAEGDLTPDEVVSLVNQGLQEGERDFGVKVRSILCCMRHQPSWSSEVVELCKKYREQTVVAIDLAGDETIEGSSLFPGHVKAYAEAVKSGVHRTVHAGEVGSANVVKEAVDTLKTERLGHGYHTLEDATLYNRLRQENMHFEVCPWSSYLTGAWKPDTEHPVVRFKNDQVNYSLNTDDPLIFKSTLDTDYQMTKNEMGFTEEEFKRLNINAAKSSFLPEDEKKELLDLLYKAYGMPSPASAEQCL

[13] = Drug metabolism in rat liver microsomes assessed as metabolic turnover rate per 0.125 mg/ml protein pre-incubated at 37 degC for 5 mins before NADPH addition and measured after 30 mins by LC/MS/MS method; assay type: ADME, microsome; conditions: 0.5 h
[14] = Half life in Wistar rat at 1 mg/kg, iv after 0.25 to 24 hrs by LC/MS/MS method; assay type: ADME, organism-based; conditions: in vivo; in short: as §1
[15] = Half life in human liver microsomes pre-incubated at 37 degC for 5 mins before NADPH addition and measured after 30 mins by LC/MS/MS method; assay type: ADME, microsome
[16] = Drug metabolism in mouse liver microsomes assessed as drug recovery pre-incubated at 37 degC for 5 mins before NADPH addition and measured after 30 mins by LC/MS/MS method; assay type: ADME, microsome; conditions: read-out: Drug recovery
[17] = Drug metabolism in human liver microsomes assessed as drug recovery pre-incubated at 37 degC for 5 mins measured after 30 mins in absence of NADPH by LC/MS/MS method; assay type: ADME, microsome; conditions: read-out: Drug recovery
[18] = tested on: Rattus norvegicus; assay: Clearance in Wistar rat at 1 mg/kg, iv after 1 hr by LC/MS/MS method; assay type: ADME, organism-based; conditions: in vivo, BLD = below limit of detection; in short: as §1
[19] = tested on: Rattus norvegicus; assay: Plasma concentration in Wistar rat at 1 mg/kg, iv after 1 hr by LC/MS/MS method; assay type: ADME, organism-based; conditions: in vivo, BLD = below limit of detection; in short: as §1

Row | Drug metabolism [1] [nmol/min/mg] | remaining at 0.5 h [2] [%] | remaining at 0.5 h [3] [%] | clearance [4] [mL/min/kg] | Vd [5] [L/kg] | half-life [6] [min] | Drug metabolism [7] [nmol/min/mg] | AUC(0-t) [8] [µM·h] | half-life [9] [min] | remaining at 0.5 h [10] [%] | remaining at 0.5 h [11] [%] | Ki [12] [nM] | Drug metabolism [13] [nmol/min/mg] | half-life [14] [min] | half-life [15] [min] | remaining at 0.5 h [16] [%] | remaining at 0.5 h [17] [%] | CL [18] | Cp [19] | SMILES
1 | 0.04 | 93 | 87 | 33.3 | 2 | > 30 | 0.06 | 1.42 | > 30 | 79 | 92 | 5.9 | 0.04 | 56.4 | > 30 | 89 | 94 | – | – | C[C@H](O)[C@@H](CCc1cccc(C(F)(F)F)c1)n1cnc(C(N)=O)c1
2 | – | – | – | – | – | – | – | 0.35 | – | – | – | 2.2 | – | – | – | – | – | Bld | Bld | CCCCCC[C@H]([C@H](C)O)n1cnc2c(N)ncnc21 [(+)-EHNA]
